Active and inactive are the calls of the source. The calls are words filed in the database; no cut-off is given here.
What was measured:
[1] = system: L6; assay: Activation of AMPKalpha in rat L6 cells assessed as phosphorylation at Thr172 at 15 uM after 4 hrs by Western blot analysis relative to control; format: cell-based
In short: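 L6 myotubes treated 4 h with increasing compound concentrations (5 to 150 μM) or DMSO. Whole-cell lysates immunoblotted for pThr172-AMPKα, AMPKα and α-tubulin; phosphorylation expressed relative to DMSO-treated control.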

[2] = biological target: 5'-AMP-activated protein kinase catalytic subunit alpha-2 (Rattus norvegicus) (UniProt Q09137); assay: Activation of AMPK in rat L6 cells assessed as increase of [3H]dGlc uptake after 5 hrs in presence of Akt/PKB inhibitor 1,3-dihydro-1-(1-((4-(6-phenyl-1Himidazo[4,5-g]quinoxalin-7-yl)phenyl)methyl)-4-piperidinyl)-2H-benzimidazol-2-one trifluoroacetate salt hydrate; format: cell-based
5'-AMP-activated protein kinase catalytic subunit alpha-2 (Rattus norvegicus), sequence (Q09137 whole entry): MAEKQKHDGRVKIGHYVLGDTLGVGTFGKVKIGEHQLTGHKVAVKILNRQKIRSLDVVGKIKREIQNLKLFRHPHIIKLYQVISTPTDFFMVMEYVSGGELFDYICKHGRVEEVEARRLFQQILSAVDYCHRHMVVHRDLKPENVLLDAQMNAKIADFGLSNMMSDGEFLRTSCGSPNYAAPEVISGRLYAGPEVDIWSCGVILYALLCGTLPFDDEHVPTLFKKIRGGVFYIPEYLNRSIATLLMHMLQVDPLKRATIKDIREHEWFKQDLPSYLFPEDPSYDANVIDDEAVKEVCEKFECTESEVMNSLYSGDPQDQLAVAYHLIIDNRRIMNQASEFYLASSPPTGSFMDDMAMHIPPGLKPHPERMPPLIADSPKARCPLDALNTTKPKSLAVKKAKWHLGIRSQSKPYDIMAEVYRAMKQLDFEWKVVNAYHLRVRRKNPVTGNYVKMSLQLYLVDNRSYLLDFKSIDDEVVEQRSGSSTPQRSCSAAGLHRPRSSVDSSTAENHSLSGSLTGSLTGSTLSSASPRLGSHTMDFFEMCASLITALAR
In short: (§1)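 Myotubes treated with compound, insulin or vehicle in the absence or presence of 100 nM wortmannin or 100 nM Akt/PKB inhibitor, each added 30 min before compound or insulin. Compound C 5 μM was added 5 h before the uptake assay. Rate then measured by the standard 5-min [3H]dGlc uptake assay.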

[3] = system: Mus musculus; assay: Antidiabetic activity in po dosed KKAy mouse assessed as reduction of blood glucose level; format: functional, organism-based
[4] = biological target: 5'-AMP-activated protein kinase catalytic subunit alpha-2 (Rattus norvegicus) (UniProt Q09137); assay: Activation of AMPK in rat L6 cells assessed as increase of [3H]dGlc uptake after 5 hrs in presence of PI3K inhibitor wortmannin; format: cell-based; in short: as §1
[5] = biological target: 5'-AMP-activated protein kinase catalytic subunit alpha-2 (Rattus norvegicus) (UniProt Q09137); assay: Activation of AMPK in rat L6 cells assessed as ACC phosphorylation at Ser79 at 4 mM after 30 mins by Western blot analysis relative to control; format: cell-based
In short: (§2)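 Fully differentiated L6 myotubes, preincubated 3 h with or without 5 μM Compound C. Test agents: compound at 25 μM for 3 h, sorbitol 250 mM for 40 min, AICAR 4 mM for 30 min. Whole-cell lysates probed by Western blot for pSer79-ACC, ACC, pThr642-AS-160, AS-160 and α-tubulin; band densities summarized, n=3, vs respective controls.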

[6] = biological target: 5'-AMP-activated protein kinase catalytic subunit alpha-2 (Rattus norvegicus) (UniProt Q09137); assay: Activation of AMPK in rat L6 cells assessed as ACC phosphorylation at Ser79 at 250 mM after 40 mins by Western blot analysis relative to control; format: cell-based; in short: as §2

SMILES: CCOc1ccc2nc(SCc3nc4ccccc4s3)sc2c1
- fold change (FC) [1]: 5.5
- Activity [2]: Active
- Activity [3]: inactive
- Activity [4]: Active
- fold change (FC) [5]: 3.63
- fold change (FC) [6]: 2.56

Reference: ChEMBL document CHEMBL2396611, “Synthesis and mechanism of hypoglycemic activity of benzothiazole derivatives” (J Med Chem, 2013)
